Source: ChEMBL document CHEMBL3784968, “Synthesis and mechanistic aspects of 2-anilinonicotinyl-pyrazolo[1,5-a]pyrimidine conjugates that regulate cell proliferation in MCF-7 cells via estrogen signaling” (2016)
The source made the active and inactive calls. No cut-off for these calls is given here.

How the values were obtained:
SiHa = experiment: Cytotoxicity against human SiHa cells assessed as cell viability after 24 to 48 hrs by MTT assay; type: functional
Method in brief: (§1)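 MTT viability assay in SiHa, HeLa (cervical), MCF-7 (breast) and IMR-32 (neuroblastoma) cells, treated with conjugates over 0.25 to 8 µM for 48 h.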

MCF7 [1] = experiment: Cytotoxicity against human MCF7 cells assessed as cell viability after 24 to 48 hrs by MTT assay; type: functional; method in brief: as §1
HeLa = experiment: Cytotoxicity against human HeLa cells assessed as cell viability after 24 to 48 hrs by MTT assay; type: functional; method in brief: as §1
[2] = Cytotoxicity against human IMR32 cells assessed as cell viability after 24 to 48 hrs by MTT assay; type: functional, IMR-32; method in brief: as §1
MCF7 [3] = experiment: Cell cycle arrest in human MCF7 cells assessed as accumulation at G1 phase at 4 uM after 48 hrs (reference value: 63%); type: functional
Method in brief: (§2)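 MCF-7 breast cancer cells exposed 48 h to 4, 8, 16 or 32 µM; doxorubicin as positive control. Cell cycle phase distribution (G0, G1, S, G2/M) read as percentage of cells; G0 fraction taken as apoptotic cells.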

MCF7 [4] = experiment: Down regulation of cyclin D expression in human MCF7 cells at 1 uM after 24 hrs by Western blot analysis; type: functional, cell-based
MCF7 [5] = experiment: Cell cycle arrest in human MCF7 cells assessed as accumulation at S phase at 16 uM after 48 hrs (reference value: 9%); type: functional; method in brief: as §2
MCF7 [6] = experiment: Cell cycle arrest in human MCF7 cells assessed as accumulation at G1 phase at 32 uM after 48 hrs (reference value: 63%); type: functional; method in brief: as §2
MCF7 [7] = experiment: Cell cycle arrest in human MCF7 cells assessed as accumulation at G2/M phase at 8 uM after 48 hrs (reference value: 25%); type: functional; method in brief: as §2
MCF7 [8] = experiment: Cell cycle arrest in human MCF7 cells assessed as accumulation at S phase at 32 uM after 48 hrs (reference value: 9%); type: functional; method in brief: as §2
MCF7 [9] = experiment: Cell cycle arrest in human MCF7 cells assessed as accumulation at G0 phase at 4 uM after 48 hrs (reference value: 3%); type: functional; method in brief: as §2
MCF7 [10] = experiment: Cell cycle arrest in human MCF7 cells assessed as accumulation at G2/M phase at 16 uM after 48 hrs (reference value: 25%); type: functional; method in brief: as §2
MCF7 [11] = experiment: Down regulation of ER alpha expression in human MCF7 cells at 4 uM after 24 hrs by luciferase reporter gene assay; type: functional, cell-based
Method in brief: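 MCF-7 cells first transfected with ERα construct for 48 h, then compound exposure at 4 µM for 24 h; luciferase-based read-out; etoposide and doxorubicin run as standards.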

MCF7 [12] = experiment: Cell cycle arrest in human MCF7 cells assessed as accumulation at G0 phase at 16 uM after 48 hrs (reference value: 3%); type: functional; method in brief: as §2
MCF7 [13] = experiment: Cell cycle arrest in human MCF7 cells assessed as accumulation at S phase at 8 uM after 48 hrs (reference value: 9%); type: functional; method in brief: as §2
MCF7 [14] = experiment: Cell cycle arrest in human MCF7 cells assessed as accumulation at G0 phase at 32 uM after 48 hrs (reference value: 3%); type: functional; method in brief: as §2
MCF7 [15] = experiment: Down regulation of survivin expression in human MCF7 cells at 1 uM after 24 hrs by Western blot analysis; type: functional, cell-based
MCF7 [16] = experiment: Down regulation of Bcl-2 expression in human MCF7 cells at 1 uM after 24 hrs by Western blot analysis; type: functional, cell-based
MCF7 [17] = experiment: Cell cycle arrest in human MCF7 cells assessed as accumulation at G0 phase at 8 uM after 48 hrs (reference value: 3%); type: functional; method in brief: as §2
MCF7 [18] = experiment: Cell cycle arrest in human MCF7 cells assessed as accumulation at G2/M phase at 32 uM after 48 hrs (reference value: 25%); type: functional; method in brief: as §2
MCF7 [19] = experiment: Cell cycle arrest in human MCF7 cells assessed as accumulation at G1 phase at 16 uM after 48 hrs (reference value: 63%); type: functional; method in brief: as §2
MCF7 [20] = experiment: Cell cycle arrest in human MCF7 cells assessed as accumulation at G1 phase at 8 uM after 48 hrs (reference value: 63%); type: functional; method in brief: as §2
MCF7 [21] = experiment: Cell cycle arrest in human MCF7 cells assessed as accumulation at G2/M phase at 4 uM after 48 hrs (reference value: 25%); type: functional; method in brief: as §2
MCF7 [22] = experiment: Cell cycle arrest in human MCF7 cells assessed as accumulation at S phase at 4 uM after 48 hrs (reference value: 9%); type: functional; method in brief: as §2

| SMILES | Activity (SiHa) | Activity (MCF7 [1]) | Activity (HeLa) | Activity [2] | other results |
| --- | --- | --- | --- | --- | --- |
| COc1cc(-c2cc(C(=O)N3CCN(C(=O)c4cccnc4Nc4ccc(F)cc4)CC3)nc3cc(-c4ccccc4)nn23)cc(OC)c1OC | 5.25 µM | 6.28 µM | 2.57 µM | 5.75 µM | – |
| COc1ccc(-c2cc(C(=O)N3CCN(C(=O)c4cccnc4Nc4cc(OC)c(OC)c(OC)c4)CC3)nc3cc(-c4ccccc4)nn23)cc1OC | 7.65 µM | 7.34 µM | 4.24 µM | 4.88 µM | – |
| COc1ccc(-c2cc(C(=O)N3CCN(C(=O)c4cccnc4Nc4ccc(F)cc4)CC3)nc3cc(-c4ccccc4)nn23)cc1OC | 5.64 µM | 7.02 µM | 3.16 µM | 5.87 µM | – |
| COc1ccc(Nc2ncccc2C(=O)N2CCN(C(=O)c3cc(-c4ccc(OC)c(OC)c4)n4nc(-c5ccccc5)cc4n3)CC2)cc1 | 5.1 µM | 2.85 µM | 4.62 µM | 5.87 µM | – |
| COc1ccc(Nc2ncccc2C(=O)N2CCN(C(=O)c3cc(-c4ccc(F)cc4)n4nc(-c5ccccc5)cc4n3)CC2)cc1OC | 6.62 µM | 2.69 µM | 6.33 µM | 5.25 µM | – |
| COc1ccc(Nc2ncccc2C(=O)N2CCN(C(=O)c3cc(-c4ccc(Cl)c(Cl)c4)n4nc(-c5ccccc5)cc4n3)CC2)cc1OC | 3.73 µM | 5.95 µM | 5.11 µM | 7.15 µM | – |
| COc1ccc(Nc2ncccc2C(=O)N2CCN(C(=O)c3cc(-c4cc(OC)c(OC)c(OC)c4)n4nc(-c5ccccc5)cc4n3)CC2)cc1OC | 3.73 µM | 4.24 µM | 6.08 µM | 5.75 µM | – |
| O=C(c1cc(-c2ccc(Cl)c(Cl)c2)n2nc(-c3ccccc3)cc2n1)N1CCN(C(=O)c2cccnc2Nc2ccc(F)cc2)CC1 | 5.27 µM | 4.73 µM | 4.27 µM | 5.87 µM | – |
| COc1ccc(-c2cc(C(=O)N3CCN(C(=O)c4cccnc4Nc4ccc(OC)c(OC)c4)CC3)nc3cc(-c4ccccc4)nn23)cc1 | 3.73 µM | 2.53 µM | 5.87 µM | 5.12 µM | – |
| O=C(c1cc(-c2ccc(F)cc2)n2nc(-c3ccccc3)cc2n1)N1CCN(C(=O)c2cccnc2Nc2ccc(F)cc2)CC1 | 7.21 µM | 3.34 µM | 3.86 µM | 5.62 µM | – |
| COc1ccc(Nc2ncccc2C(=O)N2CCN(C(=O)c3cc(-c4ccc(OC)c(OC)c4)n4nc(-c5ccccc5)cc4n3)CC2)cc1OC | 5.93 µM | 2.61 µM | 5.7 µM | 5.25 µM | – |
| COc1ccc(Nc2ncccc2C(=O)N2CCN(C(=O)c3cc(-c4ccc(Cl)c(Cl)c4)n4nc(-c5ccccc5)cc4n3)CC2)cc1 | 3.92 µM | 6.12 µM | 2.64 µM | 5 µM | – |
| COc1ccc(-c2cc(C(=O)N3CCN(C(=O)c4cccnc4Nc4ccc(F)cc4)CC3)nc3cc(-c4ccccc4)nn23)cc1 | 5.93 µM | 4.97 µM | 3.79 µM | 5.87 µM | – |
| COc1ccc(Nc2ncccc2C(=O)N2CCN(C(=O)c3cc(-c4cc(OC)c(OC)c(OC)c4)n4nc(-c5ccccc5)cc4n3)CC2)cc1 | 3.87 µM | 3.02 µM | 2.85 µM | 5.87 µM | – |
| COc1cc(Nc2ncccc2C(=O)N2CCN(C(=O)c3cc(-c4ccc(Cl)c(Cl)c4)n4nc(-c5ccccc5)cc4n3)CC2)cc(OC)c1OC | 3.65 µM | 5.38 µM | 4.52 µM | 5.62 µM | – |
| COc1ccc(Nc2ncccc2C(=O)N2CCN(C(=O)c3cc(-c4ccc(OC)cc4)n4nc(-c5ccccc5)cc4n3)CC2)cc1 | 4.36 µM | 2.93 µM | 3.72 µM | 6.37 µM | – |
| COc1ccc(-c2cc(C(=O)N3CCN(C(=O)c4cccnc4Nc4ccccc4)CC3)nc3cc(-c4ccccc4)nn23)cc1 | 3.33 µM | 2.16 µM | 2.43 µM | 4.75 µM | Activity (MCF7 [3]): 52%; Activity (MCF7 [4]): Active; Activity (MCF7 [5]): 7%; Activity (MCF7 [6]): 38%; Activity (MCF7 [7]): 32%; Activity (MCF7 [8]): 10%; Activity (MCF7 [9]): 1%; Activity (MCF7 [10]): 25%; Activity (MCF7 [11]): Active; Activity (MCF7 [12]): 4%; Activity (MCF7 [13]): 9%; Activity (MCF7 [14]): 13%; Activity (MCF7 [15]): Active; Activity (MCF7 [16]): Active; Activity (MCF7 [17]): 2%; Activity (MCF7 [18]): 39%; Activity (MCF7 [19]): 64%; Activity (MCF7 [20]): 57%; Activity (MCF7 [21]): 37%; Activity (MCF7 [22]): 9% |
| COc1ccc(-c2cc(C(=O)N3CCN(C(=O)c4cccnc4Nc4ccccc4)CC3)nc3cc(-c4ccccc4)nn23)cc1OC | 5.93 µM | 6.12 µM | 2.88 µM | 6.5 µM | – |
| O=C(c1cc(-c2ccc(Cl)c(Cl)c2)n2nc(-c3ccccc3)cc2n1)N1CCN(C(=O)c2cccnc2Nc2ccccc2)CC1 | 5.93 µM | 5.3 µM | 2.57 µM | 7.87 µM | – |
| O=C(c1cc(-c2ccc(F)cc2)n2nc(-c3ccccc3)cc2n1)N1CCN(C(=O)c2cccnc2Nc2ccccc2)CC1 | 2.65 µM | 1.79 µM | 2.29 µM | 4.65 µM | Activity (MCF7 [3]): 52%; Activity (MCF7 [4]): Active; Activity (MCF7 [5]): 8%; Activity (MCF7 [6]): 44%; Activity (MCF7 [7]): 33%; Activity (MCF7 [8]): 9%; Activity (MCF7 [9]): 1%; Activity (MCF7 [10]): 28%; Activity (MCF7 [11]): Active; Activity (MCF7 [12]): 5%; Activity (MCF7 [13]): 10%; Activity (MCF7 [14]): 9%; Activity (MCF7 [15]): Active; Activity (MCF7 [16]): Active; Activity (MCF7 [17]): 2%; Activity (MCF7 [18]): 39%; Activity (MCF7 [19]): 58%; Activity (MCF7 [20]): 54%; Activity (MCF7 [21]): 38%; Activity (MCF7 [22]): 8% |
| COc1ccc(-c2cc(C(=O)N3CCN(C(=O)c4cccnc4Nc4cc(OC)c(OC)c(OC)c4)CC3)nc3cc(-c4ccccc4)nn23)cc1 | 6.08 µM | 3.83 µM | 4.24 µM | 6.62 µM | – |
| COc1cc(Nc2ncccc2C(=O)N2CCN(C(=O)c3cc(-c4ccc(F)cc4)n4nc(-c5ccccc5)cc4n3)CC2)cc(OC)c1OC | 4.07 µM | 7.59 µM | 4.31 µM | 5 µM | – |
| COc1cccc2c1C(=O)c1c(O)c3c(c(O)c1C2=O)C[C@@](O)(C(=O)CO)C[C@@H]3O[C@H]1C[C@H](N)[C@H](O)[C@H](C)O1 [DOXORUBICIN] | 3.93 µM | 0.473 µM | 1.25 µM | 4.5 µM | Activity (MCF7 [3]): 44%; Activity (MCF7 [5]): 11%; Activity (MCF7 [6]): 36%; Activity (MCF7 [7]): 50%; Activity (MCF7 [8]): 10%; Activity (MCF7 [9]): 1%; Activity (MCF7 [10]): 49%; Activity (MCF7 [12]): 6%; Activity (MCF7 [13]): 9%; Activity (MCF7 [14]): 8%; Activity (MCF7 [17]): 4%; Activity (MCF7 [18]): 46%; Activity (MCF7 [19]): 34%; Activity (MCF7 [20]): 37%; Activity (MCF7 [21]): 48%; Activity (MCF7 [22]): 8% |
| COc1cc(-c2cc(C(=O)N3CCN(C(=O)c4cccnc4Nc4ccccc4)CC3)nc3cc(-c4ccccc4)nn23)cc(OC)c1OC | 5.1 µM | 6.93 µM | 2.99 µM | 7.25 µM | – |
| COc1ccc(Nc2ncccc2C(=O)N2CCN(C(=O)c3cc(-c4ccc(F)cc4)n4nc(-c5ccccc5)cc4n3)CC2)cc1 | 4.56 µM | 8.08 µM | 6.6 µM | 5.37 µM | – |
